PMC6945494 (Biomaterials, 2019)
Values after ≈ are worked out from the molar mass of the structure shown. Like-named read-outs stand apart in the source and are kept apart here.

Legend:
[1] = tested on: HIV-1NL4–3-eGFP; test: microbe, parasite or virus in culture; format: cell-based; settings: Human immunodeficiency virus 1, T-cell, 240 h, read-out: EC50 (RT activity)
[2] = tested on: CEM-ss CD4+ T-cells
[3] = tested on: MDM; test: Cellular drug uptake and retention in MDM; format: cell-based, human
[4] = Pharmacokinetics and biodistribution after a single IM injection; format: in vivo, Sprague Dawley rats; settings: rat
[5] = Solubility in water and 1-octanol; format: physicochemical
How it was run: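 Excess test compound or parent nucleoside was added to water or 1-octanol to give saturated solutions. These were mixed 24 h at room temperature, then centrifuged at 14,000 × g for 10 min to remove undissolved drug. Supernatant concentration was quantified by UPLC-TUV.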

[6] = tested on: MDM; test: MTT cell viability assay in MDM; format: cell-based, human; settings: for effect on mitochondrial reductase activity (MTT): 10–400 μM
[7] = tested on: HIV-1ADA; test: Long-term antiretroviral efficacy in MDM; format: cell-based
How it was run: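 Human monocytes from leukapheresis, purified by elutriation and differentiated 7 days in DMEM with 10% heat-inactivated human serum and 1000 U/mL MCSF. MDM were exposed to 100 μM test compound for 8 h, washed, and kept drug-free with half-media changes every other day. On days 1–30 they were challenged with HIV-1ADA at MOI 0.1 for 16 h. RT activity in fluids on day 10; PFA-fixed cells stained for p24.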

[8] = tested on: HIV-1ADA; test: EC50 by HIV-1 RT activity in MDM; format: cell-based; settings: read-out: EC50 (HIV-1 RT activity)
[9] = Plasma stability, animal plasma; format: in vitro ADME, rat, mouse; settings: rodent, dog, rabbit and monkey plasma, after 24 h at 37 °C
How it was run: (§1)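 Plasma (100 μL) was spiked with 1 μM test compound at 37 °C. It was stopped at 0, 2, 6 and 24 h with 1 mL methanol and 3 min vortexing. Heat-inactivated plasma under identical conditions separated chemical from enzymatic loss. After centrifugation at 15,000 g for 10 min, supernatant was diluted in 80% methanol with internal standard. Analysed by UPLC-MS/MS.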

[10] = Plasma stability, human plasma; format: in vitro ADME; settings: 37 °C; for chemical stability in plasma: up to 24 h, 1 μM
How it was run: as §1

[11] = Prodrug chemical stability at acid, alkaline and neutral pH; format: physicochemical; settings: room temperature; for prodrug degraded: after 24 h

Nc1nc(=O)n([C@@H]2CS[C@H](CO)O2)cc1F [FTC, emtricitabine]
EC50 [1]: 25.7 nM | concentration not affecting cell viability (LiveDead staining) ([2]; human): ≤ 200 µM | intracellular drug concentration (uptake) ([3]; 100 μM, over 8 h): < 0.1 nmoles/10^6 cells | intracellular drug (retention) ([3]; at 8 h): undetectable | concentration at 7 days ([4]; male, Sprague Dawley, whole blood, intramuscular, 45 mg/kg FTC-equivalent): < 2 ng/mL | drug concentrations in blood and tissues over time (in words) ([4]; single IM 45 mg/kg): declined to undetectable levels within a day | FTC-TP levels in lymph node and spleen cells ([4]; single IM 45 mg/kg FTC equivalents, day 28 / one month): undetectable levels | drug levels in tissues (in words) ([4]; single IM 45 mg/kg, lymph nodes, spleen, liver): rapidly fell below the limit of quantitation | solubility at 24 h ([5]; 1-octanol): 0.97 ± 0.027 mg/mL (≈ 3.92 mM) | solubility at 24 h ([5]; water): 143 ± 11.2 mg/mL (≈ 578 mM) | effect on mitochondrial reductase activity (MTT) [6]: No effects | inhibition at 100 µM ([7]; Human immunodeficiency virus 1, 8 h, read-out: protection (viral inhibition)): 40% | viral inhibition ([7]; MDM, single 8 h treatment 100 μM, challenge at time points later than day one): no viral inhibition | EC50 ([8]; Human immunodeficiency virus 1, 240 h): 0.5 nM

CCCCCCCCCCCCCCCCCCCCCCOC(=O)[C@H](Cc1ccccc1)NP(=O)(OC[C@@H]1O[C@H](n2cc(F)c(N)nc2=O)CS1)Oc1ccccc1 (stereo partly drawn) [M2FTC]
degradation in plasma (in words) [9]: high | concentration not affecting cell viability (LiveDead staining) [2]: ≤ 200 µM | fold improvement in octanol solubility compared to FTC ([5]; 1-octanol): 90 fold | octanol solubility ([5]; 1-octanol, saturated solution mixed 24 h): 87.56 ± 0.236 mg/mL | fold decrease in aqueous solubility compared to FTC ([5]; water): 4000 fold | aqueous solubility ([5]; water, saturated solution mixed 24 h): 0.0366 ± 0.0093 mg/mL (≈ 0.0426 mM) | chemical stability in plasma ([10]; heat inactivated human plasma): over 90% | plasma stability (in words) ([10]; normal and heat inactivated human plasma, over 24 h): remained stable | chemical stability in plasma ([10]; normal human plasma): over 90% | prodrug degraded ([11]; acidic pH (0.1 M HCl)): 10% | prodrug degraded ([11]; alkaline pH (0.1 M NaOH)): 10% | chemical stability at neutral pH ([11]; neutral pH (water)): stable over 7 days | effect on mitochondrial reductase activity (MTT) [6]: No effects | non-cytotoxic concentration (MTT) ([6]; 24 h treatment): ≤ 100 µM | effect on cell viability (MTT) ([6]; above 100 μM): slight reduction in cell viability | EC50 ([8]; HIV-1ADA in MDM, MOI 0.1, 10 days): 0.11 nM
